Experimental data from ChEMBL document CHEMBL4706676 (Bioorg Med Chem Lett, 2021).

Tests used:
Type in all cases: functional, cell-based
CWR22R = assay: Antiproliferative activity against human 22Rv1 cells assessed as reduction in cell viability
In short: (§1)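 Human prostate cancer cells taken from exponential-phase culture, seeded at 8000–12,000 cells/well and allowed 24 h recovery. Compounds then added at 10 half-log concentrations in triplicate, with medium-only controls, for a total 96 h exposure. After a PBS wash, cells stained with propidium iodide plus 0.1% Triton X-100 for 1–2 h at room temperature. Fluorescence read (ex 530/em 620 nm) as attached viable cells. IC50 from 4-parameter curve fit, geometric mean of three independent experiments.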

DU-145 = assay: Antiproliferative activity against human DU-145 cells assessed as reduction in cell viability; in short: as §1
LNCaP = assay: Antiproliferative activity against human LNCaP cells assessed as reduction in cell viability
In short: as §1, with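 “temperature.” for “temperature. Fluorescence read (ex 530/em 620 nm) as attached viable cells.”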

VCaP = assay: Antiproliferative activity against human VCaP cells assessed as reduction in cell viability; in short: as §1

`CC(O)(C[S+]([O-])c1ccccc1OC(F)(F)F)C(=O)Nc1ccc([N+](=O)[O-])cc1C(F)(F)F` (stereo not drawn) showed an IC50 (CWR22R; Homo sapiens, 22Rv1) of 15.2 µM, an IC50 (DU-145; Homo sapiens, DU-145) of 31.1 µM and an IC50 (LNCaP; Homo sapiens, LNCaP) of 9.09 µM. For the same molecule, the IC50 (VCaP) was 20.7 µM.
Work on `CC(O)(C[S+]([O-])c1ccc(OC(F)(F)F)cc1)C(=O)Nc1ccc([N+](=O)[O-])cc1C(F)(F)F` (stereo not drawn) yielded an IC50 (CWR22R; Homo sapiens, 22Rv1) greater than 100 µM, an IC50 (DU-145; Homo sapiens, DU-145) greater than 100 µM and an IC50 (LNCaP; Homo sapiens, LNCaP) greater than 100 µM. The IC50 (VCaP) was greater than 100 µM.
`CC(O)(C[S+]([O-])c1ccc(F)cc1F)C(=O)Nc1ccc([N+](=O)[O-])cc1C(F)(F)F` (stereo not drawn) gave an IC50 (CWR22R; Homo sapiens, 22Rv1) of 51.1 µM, an IC50 (DU-145; Homo sapiens, DU-145) greater than 100 µM and an IC50 (LNCaP; Homo sapiens, LNCaP) of 24.4 µM. It also gave an IC50 (VCaP) greater than 100 µM.
Work on `CC(O)(C[S+]([O-])c1ccc(C(F)(F)F)cn1)C(=O)Nc1ccc([N+](=O)[O-])cc1C(F)(F)F` (stereo not drawn) yielded an IC50 (CWR22R; Homo sapiens, 22Rv1) greater than 100 µM, an IC50 (DU-145; Homo sapiens, DU-145) greater than 100 µM and an IC50 (LNCaP; Homo sapiens, LNCaP) greater than 100 µM. For the same molecule, the IC50 (VCaP) was greater than 100 µM.
Molecule `CC(O)(C[S+]([O-])c1ccc(C(F)(F)F)cc1)C(=O)Nc1ccc([N+](=O)[O-])cc1C(F)(F)F` (stereo not drawn) has an IC50 (CWR22R; Homo sapiens, 22Rv1) of 21.1 µM, an IC50 (DU-145; Homo sapiens, DU-145) of 36.5 µM and an IC50 (LNCaP; Homo sapiens, LNCaP) of 25.6 µM. The IC50 (VCaP) was 24.2 µM.
With `CC(O)(C[S+]([O-])c1ccc(OC(F)(F)F)cc1)C(=O)Nc1ccc(C#N)c(C(F)(F)F)c1` (stereo not drawn) the IC50 (CWR22R; Homo sapiens, 22Rv1) was 41.2 µM, the IC50 (DU-145; Homo sapiens, DU-145) was 52.1 µM and the IC50 (LNCaP; Homo sapiens, LNCaP) was 36.2 µM. The IC50 (VCaP) was 53.5 µM.
`CC(O)(C[S+]([O-])c1ccccn1)C(=O)Nc1ccc([N+](=O)[O-])cc1C(F)(F)F` (stereo not drawn) was tested, and the IC50 (CWR22R; Homo sapiens, 22Rv1) was greater than 100 µM, the IC50 (DU-145; Homo sapiens, DU-145) was greater than 100 µM and the IC50 (LNCaP; Homo sapiens, LNCaP) was greater than 100 µM. It also gave an IC50 (VCaP) of 100 µM.
`CC(O)(C[S+]([O-])c1ccccn1)C(=O)Nc1ccc(C#N)c(C(F)(F)F)c1` (stereo not drawn) showed an IC50 (CWR22R; Homo sapiens, 22Rv1) greater than 100 µM, an IC50 (DU-145; Homo sapiens, DU-145) greater than 100 µM and an IC50 (LNCaP; Homo sapiens, LNCaP) greater than 100 µM. The IC50 (VCaP) was greater than 100 µM.
In the case of `CC(O)(C[S+]([O-])c1ccc(F)c(F)c1)C(=O)Nc1ccc([N+](=O)[O-])cc1C(F)(F)F` (single isomer, unassigned), the IC50 (CWR22R; Homo sapiens, 22Rv1) is reported as greater than 100 µM, the IC50 (DU-145; Homo sapiens, DU-145) is reported as greater than 100 µM and the IC50 (LNCaP; Homo sapiens, LNCaP) is reported as greater than 100 µM. For the same molecule, the IC50 (VCaP) was greater than 100 µM.
Work on `CC(O)(C[S+]([O-])c1ccc(C(F)(F)F)cn1)C(=O)Nc1ccc(C#N)c(C(F)(F)F)c1` (stereo in doubt; form 1) yielded an IC50 (CWR22R; Homo sapiens, 22Rv1) of 65.5 µM, an IC50 (DU-145; Homo sapiens, DU-145) of 100 µM and an IC50 (LNCaP; Homo sapiens, LNCaP) of 95.4 µM. For the same molecule, the IC50 (VCaP) was greater than 100 µM.
`CC(O)(C[S+]([O-])c1ccc(C(F)(F)F)cn1)C(=O)Nc1ccc(C#N)c(C(F)(F)F)c1` (stereo in doubt; form 2) gave an IC50 (CWR22R; cwr22r) of 77 µM, an IC50 (DU-145; du-145) greater than 100 µM and an IC50 (LNCaP; lncap) greater than 100 µM.
